{"source": "ChEMBL document CHEMBL3525963", "about": "“Tissue distribution and elimination of [14C]apixaban in rats” (Drug Metab Dispos, 2011)", "design_in_all_cases": "dose 5 mg/kg, dosed compound name [14C]-apixaban, route oral", "conditions_in_all_cases": "in vivo", "key": {"Rattus norvegicus [1]": {"system": "Rattus norvegicus", "assay": "Biodistribution in female Sprague-Dawley rat pituitary gland at 5 mg/kg, po administered as single dose measured after 4 hrs", "type": "ADME, organism-based", "procedure,_shortened": "(§1)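 [14C]apixaban (20 μCi/mL in dosing solution) in 0.5% Tween 80 in Labrafil given by oral gavage to fasted female rats, 206-213 g, at 100 μCi/kg. One rat per time point was euthanized and snap-frozen. Sagittal 40 µm whole-body sections were read by QWBA phosphor imaging against [14C]glucose standards. Results are in µg eq apixaban/g, with LLOQ 0.037 μg eq/g.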"}, "Adrenal gland": {"system": "Adrenal gland", "assay": "Biodistribution in female Sprague-Dawley rat adrenal gland at 5 mg/kg, po administered as single dose measured after 1 hr", "type": "ADME, organism-based", "procedure,_shortened": "(§2)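 [¹⁴C]Apixaban given by oral gavage at 5 mg/kg (100 μCi/kg) in 0.5% Tween 80 in Labrafil (1.0 mg/mL dosing solution) to rats fasted overnight through 4 h post-dose. One rat per time point; carcass frozen in hexane/dry ice. Quantitative whole-body autoradiography used 40 µm sagittal sections and a phosphor imaging plate calibrated with [¹⁴C]glucose standards (0.001–6.5 μCi/g). Read-out in µg eq apixaban/g; LLOQ 0.037 μg eq/g.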"}, "Rattus norvegicus [2]": {"system": "Rattus norvegicus", "assay": "Biodistribution in male Sprague-Dawley rat brown fat at 5 mg/kg, po administered as single dose measured after 1 hr", "type": "ADME, organism-based, Brown adipose tissue", "procedure,_shortened": "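Fasted male rats, 225-252 g, received [14C]apixaban by single oral gavage at 100 μCi/kg in 0.5% Tween 80/Labrafil. One rat was killed per time point and the carcass frozen. Tissue radioactivity was quantified by QWBA (40 µm sagittal sections, phosphor plate, [14C]glucose calibration) as µg eq apixaban/g, with LLOQ 0.037 μg eq/g.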"}, "[3]": {"assay": "Cmax in lactating Sprague-Dawley rat milk at 5 mg/kg, po administered as single dose", "type": "ADME, organism-based", "procedure,_shortened": "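Lactating SD rats received a single oral gavage of 5 mg/kg (108 μCi/kg) in 0.5% Tween 80/Labrafil. Three rats were sampled per time point at 0.5-24 h. Oxytocin was given sc 15 min before milking under anesthesia. Milk, blood and plasma were counted in duplicate by liquid scintillation for 10 min and expressed as apixaban equivalents.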"}, "Thymus": {"system": "Thymus", "assay": "Biodistribution in pregnant Sprague-Dawley rat thymus at 5 mg/kg, po administered as single dose measured after 8 hrs", "type": "ADME, organism-based"}, "Rattus norvegicus [4]": {"system": "Rattus norvegicus", "assay": "Biodistribution in pregnant Sprague-Dawley rat amnion at 5 mg/kg, po administered as single dose measured after 8 hrs", "type": "ADME, organism-based"}, "Rattus norvegicus [5]": {"system": "Rattus norvegicus", "assay": "Biodistribution in pregnant Sprague-Dawley rat salivary gland at 5 mg/kg, po administered as single dose measured after 48 hrs", "type": "ADME, organism-based", "procedure,_shortened": "(§3)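 Pregnant SD rats (270-319 g) were fasted overnight and given one oral gavage of 5 mg/kg (100 μCi/kg) in 0.5% Tween 80 in Labrafil. One rat was euthanized per time point (0.5, 1, 4, 8, 24, 48 h) and the carcass frozen. 40 µm sagittal sections were phosphor-imaged against [14C]glucose standards and results reported as µg eq/g; LLOQ 0.037 µg eq/g.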"}, "Pancreas": {"system": "Pancreas", "assay": "Biodistribution in pregnant Sprague-Dawley rat pancreas at 5 mg/kg, po administered as single dose measured after 8 hrs", "type": "ADME, organism-based", "procedure,_shortened": "as §3"}, "Muscle tissue": {"system": "Muscle tissue", "assay": "Biodistribution in female Sprague-Dawley rat muscle at 5 mg/kg, po administered as single dose measured after 1 hr", "type": "ADME, organism-based", "procedure,_shortened": "as §2"}, "Blood [6]": {"system": "Blood", "assay": "Biodistribution in male Sprague-Dawley rat blood at 5 mg/kg, po administered as single dose measured after 0.5 hrs", "type": "ADME, organism-based", "procedure,_shortened": "as §2"}, "Rattus norvegicus [7]": {"system": "Rattus norvegicus", "assay": "Biodistribution in female Sprague-Dawley rat pituitary gland at 5 mg/kg, po administered as single dose measured after 1 hr", "type": "ADME, organism-based", "procedure,_shortened": "as §1"}, "Lung": {"system": "Lung", "assay": "Biodistribution in male Sprague-Dawley rat lung at 5 mg/kg, po administered as single dose measured after 0.5 hrs", "type": "ADME, organism-based", "procedure,_shortened": "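[14C]apixaban (1.0 mg/mL, 20 μCi/mL) in 0.5% Tween 80 in Labrafil, given by oral gavage at 100 μCi/kg to male rats (225-252 g) fasted overnight through 4 h post-dose. One rat per time point. Carcasses frozen in hexane/dry ice and cut into 40 µm sagittal sections. QWBA read on phosphor plates against [14C]glucose standards, reported as µg eq/g. LLOQ 0.037 µg eq/g.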"}, "Blood [8]": {"system": "Blood", "assay": "Biodistribution in female Sprague-Dawley rat blood at 5 mg/kg, po administered as single dose measured after 24 hrs", "type": "ADME, organism-based", "procedure,_shortened": "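Quantitative whole-body autoradiography was run after a single 5 mg/kg (100 μCi/kg) oral gavage to fasted female or pregnant SD rats, one rat per time point. Carcasses were frozen in hexane/dry ice, and 40 µm sagittal sections were dried at −20°C for at least 48 h. Sections were exposed to a phosphor plate alongside [14C]glucose standards (0.001–6.5 µCi/g). Results are µg eq/g, with LLOQ 0.037 µg eq/g.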"}}, "data": [{"smiles": "COc1ccc(-n2nc(C(N)=O)c3c2C(=O)N(c2ccc(N4CCCC[14C]4=O)cc2)CC3)cc1", "values": [{"measurement": "Radiolabel recovery", "setting": "Rattus norvegicus [1]", "value": 0.48, "unit": "ugequiv/g"}, {"measurement": "Radiolabel recovery", "setting": "Adrenal gland", "value": 1.1, "unit": "ugequiv/g"}, {"measurement": "Radiolabel recovery", "setting": "Rattus norvegicus [2]", "value": 0.94, "unit": "ugequiv/g"}, {"measurement": "Cmax", "setting": "[3]", "value": 8920, "unit": "ngequiv/g"}, {"measurement": "Radiolabel recovery", "setting": "Thymus", "value": 0.05, "unit": "ugequiv/g"}, {"measurement": "Radiolabel recovery", "setting": "Rattus norvegicus [4]", "value": 2.12, "unit": "ugequiv/g"}, {"measurement": "Radiolabel recovery", "setting": "Rattus norvegicus [5]", "value": "Not detected assumed BLQ"}, {"measurement": "Radiolabel recovery", "setting": "Pancreas", "value": 0.09, "unit": "ugequiv/g"}, {"measurement": "Radiolabel recovery", "setting": "Muscle tissue", "value": 0.27, "unit": "ugequiv/g"}, {"measurement": "Radiolabel recovery", "setting": "Blood [6]", "value": 0.42, "unit": "ugequiv/g"}, {"measurement": "Radiolabel recovery", "setting": "Rattus norvegicus [7]", "value": 0.42, "unit": "ugequiv/g"}, {"measurement": "Radiolabel recovery", "setting": "Lung", "value": 0.57, "unit": "ugequiv/g"}, {"measurement": "Radiolabel recovery", "setting": "Blood [8]", "value": "Not detected assumed BLQ"}]}]}
